In ChEMBL document CHEMBL4382209, “Comparison between porphin, chlorin and bacteriochlorin derivatives for photodynamic therapy: Synthesis, photophysical properties, and biological activity” (Eur J Med Chem, 2018):
The source made the active and inactive calls. The calls are words filed in the database; no cut-off is given here.

Legend:
[1] = Dark toxicity in human ECA109 cells assessed as decrease in cell viability after 24 hrs by MTT assay; assay type: cell-based, ECa-109
[2] = Dark toxicity in human ECA109 cells assessed as cell survival at 20 uM after 24 hrs by MTT assay relative to control; assay type: cell-based, ECa-109; conditions: read-out: Survival
How it was run: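 Eca-109 human esophageal carcinoma cells in RPMI-1640 with 10% FBS, trypsinised and seeded at 5×10^4 cells per well, attached for 24 h. Photosensitiser in medium (0 to 60 μM) was taken up for 24 h and the cells were not irradiated. Viability was read by MTT colorimetric assay 24 h after treatment.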

ECa-109 cell line [3] = assay: Phototoxicity against human ECA109 cells assessed as decrease in cell viability after 24 hrs at 16 J/cm2 irradiation by MTT assay; assay type: functional, cell-based; conditions: ECa-109, light or radiation study
How it was run: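 Eca-109 cells (5×10^4/well, attached for 24 h) took up compound (0–16 μM) for 24 h. They were washed with PBS and irradiated with Nd:YAG laser at 16 J/cm²: 635 nm for porphins, 650 nm for chlorins, 730 nm for bacteriochlorins. MTT viability was read 24 h later, and IC50 was derived.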

[4] = Induction of singlet oxygen generation assessed as singlet oxygen quantum yield by measuring DPBF chemical oxidation in DMF solution incubated up to 4 mins at 5 mW/cm2 laser irradiation by UV-Vis spectrophotometry; assay type: functional
[5] = Induction of singlet oxygen generation assessed as singlet oxygen quantum yield by measuring DPBF chemical oxidation in DMF solution incubated up to 8 mins at 5 mW/cm2 laser irradiation by UV-Vis spectrophotometry; assay type: functional
[6] = Drug uptake in mitochondria of human ECA109 cells at 10 uM after 4 hrs by Mito Tracker green dye-based confocal fluorescence microscopic method; assay type: ADME; conditions: eca-109, 4 h
How it was run: (§1)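 Eca-109 cells were plated on poly-L-lysine-coated coverslips at 1×10^5 cells/mL. After 24 h, they took up 10 μM compound in the dark for 4 h at 37 °C. They were stained with Mito-tracker Green or Lyso-Blue for 20 min at 37 °C, rinsed, and fixed in 4% paraformaldehyde at 4 °C for 30 min. Confocal imaging used sequential scans, exciting at 490 nm (Mito), 373 nm (Lyso, PS).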

[7] = Drug uptake in lysosomes of human ECA109 cells at 10 uM after 4 hrs by Lyso Blue dye-based confocal fluorescence microscopic method; assay type: ADME, subcellular, Lysosome; conditions: eca-109, 4 h; how it was run: as §1
ECa-109 cell line [8] = assay: Antitumor activity against human ECA109 cells xenografted in BALB/c nude mouse assessed as tumor size at 5 mg/kg, iv treated for 24 hrs before 120 J/cm2 laser light irradiation for 5 mins and measured every other day up to 14 days (reference value: 785 +/- 37 mm3); assay type: functional
How it was run: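 Eca-109 s.c. xenografts (5×10^6 cells, right forelimb) were grown in female BALB/c nude mice to ~100 mm³. Compound 5 mg/kg in 0.2 mL went i.v. into the tail vein. At 24 h, restrained unanaesthetised mice got 730 nm laser at 120 J/cm² to the tumour. Controls received no PS or light; 6 mice/group. Volume LW²/2 was taken every two days for 14 days.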

[9] = Induction of singlet oxygen generation assessed as singlet oxygen quantum yield by measuring DPBF chemical oxidation in DMF solution incubated up to 5 mins at 5 mW/cm2 laser irradiation by UV-Vis spectrophotometry; assay type: functional
ECa-109 cell line [10] = assay: Antitumor activity against human ECA109 cells xenografted in BALB/c nude mouse assessed as tumor size at 5 mg/kg, iv measured every other day up to 14 days; assay type: functional, organism-based
How it was run: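 Four-week-old female BALB/c nude mice were given 5×10^6 Eca-109 cells s.c. in PBS into the right forelimb. At about 100 mm³ (~14 days), the compound was given at 5 mg/kg in 0.2 mL via the lateral tail vein, with no irradiation; 6 mice/group. Orthogonal L and W were measured every two days for 14 days, and V = LW²/2.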

SMILES: COc1ccc(-c2c3nc(cc4ccc([nH]4)c(-c4ccc(OC)c(OCCCC(=O)O)c4)c4nc(cc5ccc2[nH]5)CC4)CC3)cc1OCCCC(=O)O
- IC50 at 24 h [1]: > 300 µM
- viability at 24 h, 20 µM [2]: 80%
- IC50 (ECa-109 cell line [3]): 2.47 µM
- Activity [4]: 48.6 ×10⁻² k/min

SMILES: COc1ccc(-c2c3nc(cc4ccc([nH]4)c(-c4ccc(OC)c(OCCCC(=O)O)c4)c4nc(cc5ccc2[nH]5)CC4)C=C3)cc1OCCCC(=O)O
- IC50 at 24 h [1]: > 300 µM
- viability at 24 h, 20 µM [2]: 80%
- IC50 (ECa-109 cell line [3]): 2.83 µM
- DPBF oxidation rate constant [5]: 19.8 ×10⁻² k/min

SMILES: COc1ccc(-c2c3nc(cc4ccc([nH]4)c(-c4ccc(OC)c(OCCCC(=O)O)c4)c4nc(cc5ccc2[nH]5)C=C4)C=C3)cc1OCCCC(=O)O
- IC50 at 24 h [1]: 183 µM
- viability at 24 h, 20 µM [2]: 80%
- IC50 (ECa-109 cell line [3]): 10.1 µM
- DPBF oxidation rate constant [5]: 1.68 ×10⁻² k/min

SMILES: COc1ccc(-c2c3nc(cc4ccc([nH]4)c(-c4ccc(OC)c(OCC(=O)O)c4)c4nc(cc5ccc2[nH]5)C=C4)C=C3)cc1OCC(=O)O
- IC50 at 24 h [1]: 158 µM
- viability at 24 h, 20 µM [2]: 80%
- IC50 (ECa-109 cell line [3]): 12.5 µM
- DPBF oxidation rate constant [5]: 2.41 ×10⁻² k/min

SMILES: COc1ccc(-c2c3nc(cc4ccc([nH]4)c(-c4ccc(OC)c(OCC(=O)O)c4)c4nc(cc5ccc2[nH]5)CC4)CC3)cc1OCC(=O)O
- IC50 at 24 h [1]: 187 µM
- viability at 24 h, 20 µM [2]: 80%
- IC50 (ECa-109 cell line [3]): 3.09 µM
- DPBF oxidation rate constant [5]: 38.7 ×10⁻² k/min

SMILES: O=C(O)CCCOc1cccc(-c2c3nc(cc4ccc([nH]4)c(-c4cccc(OCCCC(=O)O)c4)c4nc(cc5ccc2[nH]5)CC4)C=C3)c1
- IC50 at 24 h [1]: > 300 µM
- viability at 24 h, 20 µM [2]: 80%
- IC50 (ECa-109 cell line [3]): 2.65 µM
- DPBF oxidation rate constant [5]: 24.9 ×10⁻² k/min

SMILES: O=C(O)CCCOc1cccc(-c2c3nc(cc4ccc([nH]4)c(-c4cccc(OCCCC(=O)O)c4)c4nc(cc5ccc2[nH]5)C=C4)C=C3)c1
- IC50 at 24 h [1]: 271 µM
- viability at 24 h, 20 µM [2]: 80%
- IC50 (ECa-109 cell line [3]): 8.19 µM
- DPBF oxidation rate constant [5]: 1.93 ×10⁻² k/min

SMILES: O=C(O)CCCOc1cccc(-c2c3nc(cc4ccc([nH]4)c(-c4cccc(OCCCC(=O)O)c4)c4nc(cc5ccc2[nH]5)CC4)CC3)c1
- Drug uptake [6]: Active
- Drug uptake [7]: Active
- IC50 at 24 h [1]: > 500 µM
- viability at 24 h, 20 µM [2]: 80%
- IC50 (ECa-109 cell line [3]): 2.43 µM
- Activity (ECa-109 cell line [8]): 126 mm3
- Activity [9]: 69.1 ×10⁻² k/min
- Activity (ECa-109 cell line [10]): inactive

SMILES: O=C(O)COc1cccc(-c2c3nc(cc4ccc([nH]4)c(-c4cccc(OCC(=O)O)c4)c4nc(cc5ccc2[nH]5)C=C4)C=C3)c1
- IC50 at 24 h [1]: 74.6 µM
- viability at 24 h, 20 µM [2]: 80%
- IC50 (ECa-109 cell line [3]): 9.41 µM
- DPBF oxidation rate constant [5]: 0.829 ×10⁻² k/min

SMILES: O=C(O)COc1cccc(-c2c3nc(cc4ccc([nH]4)c(-c4cccc(OCC(=O)O)c4)c4nc(cc5ccc2[nH]5)CC4)C=C3)c1
- IC50 at 24 h [1]: 91.8 µM
- viability at 24 h, 20 µM [2]: 80%
- IC50 (ECa-109 cell line [3]): 3.31 µM
- Activity [9]: 4.06 ×10⁻² k/min

SMILES: COc1ccc(-c2c3nc(cc4ccc([nH]4)c(-c4ccc(OC)c(OCC(=O)O)c4)c4nc(cc5ccc2[nH]5)CC4)C=C3)cc1OCC(=O)O
- IC50 at 24 h [1]: 111 µM
- viability at 24 h, 20 µM [2]: 80%
- IC50 (ECa-109 cell line [3]): 3.14 µM
- DPBF oxidation rate constant [5]: 14.2 ×10⁻² k/min

SMILES: O=C(O)COc1cccc(-c2c3nc(cc4ccc([nH]4)c(-c4cccc(OCC(=O)O)c4)c4nc(cc5ccc2[nH]5)CC4)CC3)c1
- IC50 at 24 h [1]: 162 µM
- viability at 24 h, 20 µM [2]: 80%
- IC50 (ECa-109 cell line [3]): 2.62 µM
- DPBF oxidation rate constant [5]: 30.9 ×10⁻² k/min
